Screening data as filed in PubChem BioAssay.
Hits are enriched below; roughly 4.9% of the tested compounds scored in any of these assays.
NPY Y1 blocker: NPY-Y1 receptor antagonists, primary screen, cell-based; HEK293-CNG Y1 cells, membrane potential fluorescence; NPY at EC95, then isoproterenol; 1% of 200,000 active; inhibition, % at 3.6 µM;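 active = inhibition above the campaign mean inhibition of all tested compounds plus 3 SD, cut at about 20% in these data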;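 note: 0% = DMSO wells given NPY plus isoproterenol and 100% = isoproterenol alone without NPY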
Target sequence (P25929 whole entry, looked up): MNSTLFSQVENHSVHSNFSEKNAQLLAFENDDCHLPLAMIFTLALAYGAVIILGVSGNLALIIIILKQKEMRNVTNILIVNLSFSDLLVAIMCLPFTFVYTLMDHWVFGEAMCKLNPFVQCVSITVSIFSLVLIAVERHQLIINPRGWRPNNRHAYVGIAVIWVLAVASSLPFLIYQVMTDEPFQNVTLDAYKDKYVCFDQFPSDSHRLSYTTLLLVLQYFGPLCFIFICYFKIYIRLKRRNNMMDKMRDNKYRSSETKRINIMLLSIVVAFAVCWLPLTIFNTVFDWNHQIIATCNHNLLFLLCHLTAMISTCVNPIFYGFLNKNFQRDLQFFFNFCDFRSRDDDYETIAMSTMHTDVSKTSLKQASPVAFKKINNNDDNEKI
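Test system – HEK293 Y1/CNG channel cell line · Also added – NPY agonist 25 nM, then isoproterenol 1 µM plus Ro 20-1724 25 µM · Compound dosing – one concentration, 3.6 µM, in 0.4% DMSO · Schedule – compound incubation 1 h at room temperature, readout 45 min post-stimulation · Technique – fluorescence, membrane potential probe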
NPY Y2 blocker: NPY-Y2 receptor antagonists, primary screen, cell-based; Neuropeptide Y receptor type 2 (Homo sapiens), P49146; NPY-Y2 expressing cells, antagonist mode; inhibition, % at 2.7 µM; 0.99% of 140,000 active; AID 793, 2007; in the data active = inhibition above about 17%;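 note: 0% = vehicle with agonist challenge and 100% = reference antagonist with challenge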
Target sequence (P49146 whole entry, looked up): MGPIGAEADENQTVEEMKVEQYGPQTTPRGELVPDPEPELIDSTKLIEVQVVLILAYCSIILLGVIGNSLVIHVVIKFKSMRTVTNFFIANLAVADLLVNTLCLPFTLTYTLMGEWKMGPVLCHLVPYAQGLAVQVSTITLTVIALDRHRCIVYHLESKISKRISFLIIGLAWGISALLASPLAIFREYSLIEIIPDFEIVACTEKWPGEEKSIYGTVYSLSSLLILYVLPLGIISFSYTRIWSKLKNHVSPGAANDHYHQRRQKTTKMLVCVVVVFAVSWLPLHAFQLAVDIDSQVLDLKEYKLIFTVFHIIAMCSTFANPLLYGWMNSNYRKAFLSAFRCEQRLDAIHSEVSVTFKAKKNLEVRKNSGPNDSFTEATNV
WT yeast gro inh: growth inhibition of WT strain, primary screen, mitochondrial fusion inhibitor project, WT and mutant strains, chemical genetic. 2.1% of 190,000 active. mitochondrial fusion phenotypic screen. inhibition, % at 10 µM. AID 1362, 2008; in the data active = inhibition above about 58%; tested in S. cerevisiae
NPY1 pot ag: NPY-Y1 receptor potentiators or agonists, primary screen, cell-based | activation, % at 3.6 µM | NPY-Y1 expressing cells, potentiator/agonist activation | 0.37% of 220,000 active | Neuropeptide Y receptor type 1 (Homo sapiens), P25929 | AID 1304, 2008; in the data active = activation above about 33%, passing the limit was not always enough;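 note: cells stimulated with NPY at EC10 then isoproterenol at EC100; 0% = low agonist plus stimulus and 100% = saturating agonist plus stimulus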
NPY-Y2 PAM-ag: NPY-Y2 potentiators or agonists, primary screen, cell-based | Neuropeptide Y receptor type 2 (Homo sapiens), P49146 | cells expressing NPY-Y2, potentiator/agonist read-out | activation, % at 3.6 µM | 0.45% of 220,000 active | AID 1359, 2008; in the data active = activation above about 27%;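 note: cells stimulated with NPY near EC25 plus isoproterenol at EC100; 0% = vehicle plus submaximal agonist and 100% = vehicle plus saturating agonist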
RAM network inh: inhibitors of the yeast RAM network, primary screen, dse1pr::URA3 reporter, 5-FOA selection | S. cerevisiae dse1pr::URA3 reporter, 5-FOA growth OD615, 2 d; analog-sensitive cbk1-as2 kinase mutant strain | inhibition, % at 50 µM | 1.8% of 190,000 active | AID 868, 2007;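 active = inhibition above a set limit, 3 SD over mean compound inhibition, cut at about 8.4% in these data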;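 note: 0% = DMSO-only wells with no growth and 100% = 10 µM 1-NA-PP1 full growth; inhibition rescues growth on 5-FOA so higher OD means more RAM inhibition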
NPY-Y1 confirm: NPY-Y1 potentiators or agonists, confirmation, cell-based. 20% of 280 active. AID 1546, 2009. shares compounds with NPY1 pot ag. activation, % at 3.6 µM. cell-based NPY-Y1 potentiator/agonist assay; in the data active = activation above about 45%;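 note: cells challenged with NPY at its EC10 plus isoproterenol stimulus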
NPY-Y2 counter: NPY-Y2 potentiators or agonists, counter-screen for NPY-Y1 potentiator project, cell-based, fluorescence. shares compounds with NPY1 pot ag. HEK293-CNG cells, membrane-potential fluorescence (FLIPR), 1536-well. activation, % at 3.6 µM. 20% of 280 active; in the data active = activation above about 33%
NPY-Y1 agonist: NPY-Y1 direct agonists without NPY, confirmation, counter-screen for NPY-Y1 potentiator project, cell-based, fluorescence; AID 1697, 2009; HEK293 Y1-CNGC, membrane potential fluorescence, agonist mode; shares compounds with NPY1 pot ag; 50% of 280 active; activation, % at 3.6 µM;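 active = percent activation above the mean of DMSO-only control wells plus 3 SD of those wells, cut at about 18% in these data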;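 note: cells challenged with isoproterenol plus Ro 20-1724 with no NPY in test wells; Y1 agonism lowers isoproterenol-driven cAMP and reduces probe fluorescence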
NPY-Y2 ag: NPY-Y2 direct agonists without NPY, counter-screen for NPY-Y1 potentiator project, cell-based, fluorescence | activation, % at 3.6 µM | AID 1698, 2009 | shares compounds with NPY1 pot ag | 67% of 280 active | HEK293 Y2-CNGC, membrane potential fluorescence, agonist mode;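 active = activation above the solvent-only control wells' mean plus 3 SD, cut at about 11% in these data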;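 note: 0% = DMSO with isoproterenol and 100% = 40 nM NPY maximal response; agonism lowers cAMP so well fluorescence drops in active wells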
CNGC inh 2: CNGC cAMP sensor activity inhibitors, counter-screen for NPY-Y1 potentiator/agonist project, cell-based, HEK293-CNG parental, membrane potential fluorescence, Y1 set | AID 1704, 2009 | shares compounds with NPY1 pot ag | isoproterenol cAMP | 42% of 280 active | inhibition, % at 3.6 µM;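 active = inhibition above the mean of stimulated solvent-only control wells plus 3 SD, cut at about 22% in these data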;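 note: 0% = isoproterenol-stimulated DMSO wells and 100% = unstimulated DMSO wells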
Active calls of the source: *.

Results for CNC(=O)C(=O)Nc1nc(C23CC4CC(CC(C4)C2)C3)cs1 ?
NPY Y1 blocker: 6; WT yeast gro inh: -4; NPY1 pot ag: -4; NPY-Y2 PAM-ag: 0; RAM network inh: 2

What do the screens show for `OCCC1CN(CC#Cc2ccccc2)CCN1C1CCCC1` (configuration not stated)?
NPY Y1 blocker: 3; WT yeast gro inh: -1; NPY1 pot ag: 102*; NPY-Y2 PAM-ag: -8; RAM network inh: 2; NPY-Y1 confirm: -7; NPY-Y2 counter: -2; NPY-Y1 agonist: -7; NPY-Y2 ag: -4; CNGC inh 2: -1

How did COc1ccc2cc(C)c3nnc(SCC(=O)Nc4nc(-c5ccc(F)cc5)cs4)n3c2c1 do in these assays?
NPY Y1 blocker: -1; NPY Y2 blocker: 1; WT yeast gro inh: 9; NPY1 pot ag: -7; NPY-Y2 PAM-ag: -4; RAM network inh: 4

Results for CC(OC(=O)c1ccc(NS(=O)(=O)c2ccc3[nH]c(=O)[nH]c3c2)cc1)C(=O)Nc1ccc(Cl)cc1 (configuration not stated) ?
NPY Y1 blocker: 3; WT yeast gro inh: 6; NPY1 pot ag: 67*; NPY-Y2 PAM-ag: -23; RAM network inh: 3; NPY-Y1 confirm: -2; NPY-Y2 counter: -3; NPY-Y1 agonist: -4; NPY-Y2 ag: 2; CNGC inh 2: -3

Results for Cc1cccc(NC(=O)NNC(=O)c2cc(-c3ccccc3Cl)nc3ccccc23)c1 ?
NPY Y1 blocker: 0; NPY Y2 blocker: 7; WT yeast gro inh: -20; NPY1 pot ag: -9; NPY-Y2 PAM-ag: -7; RAM network inh: 4

How did CC(=O)Nc1cc2c(=O)n(Cc3ccccc3)c(C)nc2cc1N1CCOCC1 do in these assays?
NPY Y1 blocker: 4; NPY Y2 blocker: 3; WT yeast gro inh: -21; NPY1 pot ag: 3; NPY-Y2 PAM-ag: 1; RAM network inh: 1

What do the screens show for `CN(C)CCNC(=O)c1ccc(Sc2ccc(Br)cc2)c([N+](=O)[O-])c1`?
NPY Y1 blocker: -5; WT yeast gro inh: 52; NPY1 pot ag: 39*; NPY-Y2 PAM-ag: 14; RAM network inh: 0; NPY-Y1 confirm: 43; NPY-Y2 counter: 33*; NPY-Y1 agonist: 26*; NPY-Y2 ag: 40*; CNGC inh 2: 30*

Results for O=C(CCC1CC(=O)Nc2ccccc21)NCc1ccc(F)cc1 (configuration not stated) ?
NPY Y1 blocker: 4; NPY Y2 blocker: -2; WT yeast gro inh: -14; NPY1 pot ag: 68*; NPY-Y2 PAM-ag: -26; RAM network inh: 1; NPY-Y1 confirm: 0; NPY-Y2 counter: -2; NPY-Y1 agonist: -1; NPY-Y2 ag: -5; CNGC inh 2: 1

What do the screens show for `Nc1nc(Cl)cc(N2CCC(c3cc(-c4ccc(Cl)cc4)n[nH]3)CC2)n1`?
NPY Y1 blocker: -5; NPY Y2 blocker: -2; WT yeast gro inh: 12; NPY1 pot ag: 55*; NPY-Y2 PAM-ag: 33; RAM network inh: 2; NPY-Y1 confirm: 15; NPY-Y2 counter: 15; NPY-Y1 agonist: 1; NPY-Y2 ag: 15*; CNGC inh 2: 6

How did Cc1c(C(=O)N(C)C)sc2nc(-c3ccccn3)[nH]c(=O)c12 do in these assays?
NPY Y1 blocker: 0; NPY Y2 blocker: -2; WT yeast gro inh: 5; NPY1 pot ag: 3; NPY-Y2 PAM-ag: 6; RAM network inh: 0

What do the screens show for `Cc1ccc(-c2cc3nc(-c4ccccc4)cc(N4CCC5(CC4)OCCO5)n3n2)cc1`?
NPY Y1 blocker: -2; NPY Y2 blocker: 1; WT yeast gro inh: 54; NPY1 pot ag: -18; NPY-Y2 PAM-ag: 2; RAM network inh: 2

How did Cc1nc(=O)c(-c2ccccc2)c(C)n1CCO do in these assays?
NPY Y1 blocker: -1; NPY Y2 blocker: -2; WT yeast gro inh: 6; NPY1 pot ag: 2; NPY-Y2 PAM-ag: -13; RAM network inh: 0

What do the screens show for `CCN(CC)c1ccc(/C=C(/C#N)c2nc3ccc(C)cc3[nH]2)c(OC(C)C)c1`?
NPY Y1 blocker: -3; NPY Y2 blocker: -5; WT yeast gro inh: 28; NPY1 pot ag: 44*; NPY-Y2 PAM-ag: 32; RAM network inh: 0; NPY-Y1 confirm: 52*; NPY-Y2 counter: 38*; NPY-Y1 agonist: 28*; NPY-Y2 ag: 45*; CNGC inh 2: 30*

Results for O=[N+]([O-])c1cc(S(=O)(=O)N2CCCCCC2)ccc1Cl ?
NPY Y1 blocker: -2; WT yeast gro inh: -3; NPY1 pot ag: 41*; NPY-Y2 PAM-ag: 31; RAM network inh: 6; NPY-Y1 confirm: 16; NPY-Y2 counter: 22; NPY-Y1 agonist: 16; NPY-Y2 ag: 22*; CNGC inh 2: 56*

How did Cc1ccc(C)c(N(CC(=O)Nc2cc(Cl)ccc2Oc2ccccc2)S(C)(=O)=O)c1 do in these assays?
NPY Y1 blocker: -3; NPY Y2 blocker: 3; WT yeast gro inh: 21; NPY1 pot ag: 18; NPY-Y2 PAM-ag: 0; RAM network inh: 6

How did COCCCNC(=S)Nc1ccccc1C do in these assays?
NPY Y1 blocker: 1; NPY Y2 blocker: 1; WT yeast gro inh: 1; NPY1 pot ag: -8; NPY-Y2 PAM-ag: 6; RAM network inh: 2

How did CC(Oc1cc(C(F)(F)F)cc(C(F)(F)F)c1)C(=O)NC(N)=O (configuration not stated) do in these assays?
NPY Y1 blocker: -13; NPY Y2 blocker: 3; WT yeast gro inh: -12; NPY1 pot ag: 49*; NPY-Y2 PAM-ag: 24; RAM network inh: 1; NPY-Y1 confirm: 46*; NPY-Y2 counter: 29; NPY-Y1 agonist: 34*; NPY-Y2 ag: 32*; CNGC inh 2: 36*

How did C=CCn1c(SCC(=O)Nc2sccc2C(N)=O)nc2ccc(Cl)cc2c1=O do in these assays?
NPY Y1 blocker: -5; NPY Y2 blocker: -2; WT yeast gro inh: 25; NPY1 pot ag: 38*; NPY-Y2 PAM-ag: 13; RAM network inh: 1; NPY-Y1 confirm: 23; NPY-Y2 counter: 18; NPY-Y1 agonist: 2; NPY-Y2 ag: 19*; CNGC inh 2: 9
